# Results from ChEMBL document CHEMBL1250480, “Design, synthesis and qualitative structure-activity evaluations of novel hexahydropyrano[3,2-c][1,2]diazepin-3(4H)-one and tetrahydropyrano[3,2-b]pyrrol-2(1H)-one derivatives as anticancer agents” (Eur J Med Chem, 2010).
# Tests used:
# Format in all cases: functional, cell-based
# A549 = assay: Cytotoxicity against human A549 cells after 48 hrs by SRB assay; conditions: A549, 48 h
# In short: (§1)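 Cells grown in RPMI-1640 with 10% FBS and antibiotics at 37 °C, 5% CO2. Agents from fresh 1 mg/ml DMSO stocks were diluted in medium and applied for 48 h at 37 °C in triplicate wells. Cells were fixed with cold 50% TCA, stained with 0.4% SRB, and the dye solubilized in 10 mM Tris pH 10.5 before reading A570. IC50 is the concentration giving 50% reduction in net protein increase versus untreated cells, after blank correction. Values are the mean ± SEM of at least two independent runs.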
# HCT-116 = assay: Cytotoxicity against human HCT116 cells after 48 hrs by SRB assay; conditions: HCT-116, 48 h; in short: as §1
# DU-145 = assay: Cytotoxicity against human DU145 cells after 48 hrs by SRB assay; conditions: DU-145, 48 h; in short: as §1
# SK-BR-3 = assay: Cytotoxicity against human SK-BR-3 cells after 48 hrs by SRB assay; conditions: SK-BR-3, 48 h; in short: as §1
# SK-N-SH = assay: Cytotoxicity against human SK-N-SH cells after 48 hrs by SRB assay; in short: as §1
Structure (SMILES),IC50 (A549),IC50 (HCT-116),IC50 (DU-145),IC50 (SK-BR-3),IC50 (SK-N-SH)
CO[C@@H]1CC=C2NN(c3ccc(C)cc3)C(=O)CC[C@]2(c2ccccc2)O1,3.17 µM,2.5 µM,2.2 µM,2.7 µM,1.7 µM
CO[C@@H]1CC=C2NN(c3ccc([N+](=O)[O-])cc3)C(=O)CC[C@]2(c2ccccc2)O1,9.49 µM,8.7 µM,9.2 µM,7.7 µM,7.3 µM
COc1cc(OC)cc(N2NC3=CC[C@@H](OC)O[C@@]3(c3ccccc3)CCC2=O)c1,2.9 µM,2.1 µM,2.4 µM,1.2 µM,3.2 µM
CO[C@@H]1CC=C2NN(c3ccccn3)C(=O)CC[C@]2(c2ccccc2)O1,1.48 µM,1.4 µM,1.29 µM,1.12 µM,2.1 µM
CO[C@@H]1CC=C2NN(c3c[nH]c4ccccc34)C(=O)CC[C@]2(c2ccccc2)O1,1.11 µM,1.1 µM,1.13 µM,1.2 µM,1 µM
COc1ccc(N2NC3=CC[C@@H](OC)O[C@@]3(c3ccccc3)CCC2=O)cc1,5.1 µM,3.1 µM,4.1 µM,2.4 µM,4.6 µM
CO[C@@H]1CC=C2NN(c3cc(Cl)cc(Cl)c3)C(=O)CC[C@]2(c2ccccc2)O1,6.13 µM,6.52 µM,8.46 µM,6.35 µM,7.11 µM
CO[C@@H]1CC=C2N(c3ccc(C)cc3)C(=O)C[C@]2(c2ccccc2)O1,3.92 µM,4.3 µM,4.4 µM,1.1 µM,3.5 µM
CO[C@@H]1CC=C2N(c3ccc([N+](=O)[O-])cc3)C(=O)C[C@]2(c2ccccc2)O1,7.15 µM,8 µM,8.1 µM,6.3 µM,9.4 µM
COc1cc(OC)cc(N2C(=O)C[C@]3(c4ccccc4)O[C@H](OC)CC=C23)c1,4.11 µM,6.1 µM,6.1 µM,1.1 µM,7.2 µM
CO[C@@H]1CC=C2N(c3ccccn3)C(=O)C[C@]2(c2ccccc2)O1,6.11 µM,7.3 µM,8.3 µM,1.1 µM,5.1 µM
CO[C@@H]1CC=C2N(c3ccc4[nH]ccc4c3)C(=O)C[C@]2(c2ccccc2)O1,5.1 µM,5.3 µM,4.1 µM,1.3 µM,4.4 µM
CO[C@@H]1CC=C2N(c3c[nH]c4ccccc34)C(=O)C[C@]2(c2ccccc2)O1,5.2 µM,7.13 µM,7.33 µM,2.3 µM,8.2 µM
CO[C@@H]1CC=C2N(c3cc(Cl)cc(Cl)c3)C(=O)C[C@]2(c2ccccc2)O1,7.53 µM,11.2 µM,8.17 µM,6.54 µM,9.67 µM
